Measured values as given in ChEMBL document CHEMBL4354819, “Discovery of Novel Small Molecule Dual Inhibitors Targeting Toll-Like Receptors 7 and 8” (J Med Chem, 2019).
Active and inactive are the calls of the source. The rule behind the calls is not given here.

Legend:
Toll-like receptor 8 = target: T1, Toll-like receptor 8 (Homo sapiens, UniProt Q9NR97); experiment: Inhibition of human TLR8 expressed in HEK293 cells assessed as reduction in R848-induced NFkappaB production incubated for 16 hrs by quanti-blue SEAP assay; type: cell-based
T1 sequence (Q9NR97 whole entry): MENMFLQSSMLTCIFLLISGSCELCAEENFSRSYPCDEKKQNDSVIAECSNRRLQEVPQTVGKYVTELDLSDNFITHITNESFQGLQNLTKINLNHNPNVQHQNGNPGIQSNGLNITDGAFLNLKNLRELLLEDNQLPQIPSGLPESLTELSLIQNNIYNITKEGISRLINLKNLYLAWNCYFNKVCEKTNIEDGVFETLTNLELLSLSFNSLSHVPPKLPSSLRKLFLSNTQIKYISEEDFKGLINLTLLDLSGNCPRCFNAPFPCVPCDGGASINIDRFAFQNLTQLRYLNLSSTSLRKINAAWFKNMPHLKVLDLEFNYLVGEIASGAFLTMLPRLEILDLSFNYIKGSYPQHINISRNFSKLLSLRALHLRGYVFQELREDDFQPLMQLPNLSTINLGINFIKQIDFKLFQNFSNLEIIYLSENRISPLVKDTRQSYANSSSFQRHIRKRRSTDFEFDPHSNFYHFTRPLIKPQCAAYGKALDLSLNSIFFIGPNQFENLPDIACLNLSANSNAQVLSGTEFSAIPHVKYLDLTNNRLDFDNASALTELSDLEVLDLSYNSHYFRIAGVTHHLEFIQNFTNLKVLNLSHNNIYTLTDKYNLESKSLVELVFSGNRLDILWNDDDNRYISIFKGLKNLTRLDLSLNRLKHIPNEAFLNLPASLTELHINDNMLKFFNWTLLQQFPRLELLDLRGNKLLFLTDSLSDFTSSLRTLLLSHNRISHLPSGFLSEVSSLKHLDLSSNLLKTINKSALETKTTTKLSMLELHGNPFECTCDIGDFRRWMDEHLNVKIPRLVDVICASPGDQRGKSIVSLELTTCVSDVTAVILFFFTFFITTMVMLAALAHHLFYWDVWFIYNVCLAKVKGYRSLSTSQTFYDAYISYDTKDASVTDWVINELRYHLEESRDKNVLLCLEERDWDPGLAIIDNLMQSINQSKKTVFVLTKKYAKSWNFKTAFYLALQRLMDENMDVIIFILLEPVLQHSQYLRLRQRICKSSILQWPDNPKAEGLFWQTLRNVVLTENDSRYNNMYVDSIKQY
In short: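 HEK 293-Blue cells stably expressing hTLR7 or hTLR8 with an inducible SEAP reporter were incubated 16 h with compound under 1 µg/mL R848 stimulation. SEAP was read at 620 nm. Data were normalized to the R848 control, and IC50 was taken from concentration-response curves. […] Mean ± s.d., n = 3 independent experiments.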

HEK293 [1] = experiment: Cytotoxicity against human HEK293 cells transfected with human TLR7 assessed as reduction in cell viability at 100 uM incubated for 16 hrs by WST-1 assay; type: cell-based; settings: hek293, 16 h
HEK293 [2] = experiment: Cytotoxicity against human HEK293 cells transfected with human TLR8 assessed as reduction in cell viability at 100 uM incubated for 16 hrs by WST-1 assay; type: cell-based; settings: hek293, 16 h
THP-1 [3] = experiment: Cytotoxicity against human THP1 cells transfected with human TLR7/8 assessed as reduction in cell viability at 0.5 to 20 uM incubated for 16 hrs by WST-1 assay; type: cell-based; settings: thp-1, 16 h
RAW264.7 [4] = experiment: Cytotoxicity against mouse RAW264.7 cells assessed as reduction in cell viability at 0.5 to 20 uM incubated for 16 hrs by WST-1 assay; type: cell-based; settings: raw264.7, 16 h
RAW264.7 [5] = experiment: Cytotoxicity against mouse RAW264.7 cells transfected with human TLR7/8 assessed as reduction in cell viability at 0.5 to 20 uM incubated for 16 hrs by WST-1 assay; type: cell-based; settings: raw264.7, 16 h
[6] = target: T2, Toll-like receptor 8 (Homo sapiens) (UniProt Q9NR97); experiment: Inhibition of human TLR8 expressed in HEK293 cells assessed as reduction in ssRNA-induced NFkappaB production at 5 uM incubated for 16 hrs by quanti-blue SEAP assay; type: cell-based
T2 sequence (whole entry): T1 sequence (Q9NR97 whole entry)
In short: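 HEK 293 hTLR8 SEAP reporter cells were stimulated with ssRNA (ssRNA-Lyo-40) and incubated with compound for 16 h. Data were normalized as (raw − untreated)/(ligand + solvent − untreated), with ligand + solvent set as 100%. Mean ± s.d., n = 3 independent experiments.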

THP-1 [7] = experiment: Inhibition of IFN mediated immune response in human THP1 cells assessed as inhibition of 3p-hpRNA-induced RIG1 signalling pathway at 0.5 to 5 uM incubated for 16 hrs by luciferase assay; type: functional, cell-based
In short: (§1)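 THP1-Dual monocytes carrying Lucia luciferase and SEAP reporters were stimulated with 3p-hpRNA (RIG-I agonist) or Y-form dsDNA G3-YSD (cGAS agonist), with or without compound. Secreted Lucia luciferase luminescence was measured as the type I IFN read-out. Mean ± s.d., n = 3 independent experiments.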

THP-1 [8] = experiment: Inhibition of IFN mediated immune response in human THP1 cells assessed as inhibition of G3-YSD-induced cGAS signalling pathway at 0.5 to 5 uM incubated for 16 hrs by luciferase assay; type: functional, cell-based; in short: as §1
[9] = target: T2, Toll-like receptor 8 (Homo sapiens); experiment: Inhibition of human TLR8 expressed in HEK293 cells assessed as reduction in TNFalpha-induced NFkappaB production incubated for 16 hrs by quanti-blue SEAP assay; type: cell-based
In short: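 HEK 293 hTLR8 SEAP reporter cells were stimulated with recombinant hTNF-α and incubated with compound for 16 h. SEAP absorbance was read at 620 nm and compared with 50% DMSO-treated and untreated wells.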

[10] = target: T2, Toll-like receptor 8 (Homo sapiens); experiment: Inhibition of human TLR8 expressed in HEK293 cells assessed as reduction in TNFalpha production incubated for 24 hrs by ELISA; type: cell-based
[11] = target: T2, Toll-like receptor 8 (Homo sapiens); experiment: Inhibition of human TLR8 expressed in HEK293 cells assessed as reduction in IL1beta production incubated for 24 hrs by ELISA; type: cell-based
HEK293 [12] = experiment: Cytotoxicity against human HEK293 cells transfected with human TLR8 assessed as reduction in cell viability at 0.5 to 20 uM incubated for 16 hrs by WST-1 assay; type: cell-based; settings: hek293, 16 h
HEK293 [13] = experiment: Cytotoxicity against human HEK293 cells transfected with human TLR7 assessed as reduction in cell viability at 0.5 to 20 uM incubated for 16 hrs by WST-1 assay; type: cell-based; settings: hek293, 16 h

Row | IC50 (Toll-like receptor 8) | inhibition [6] | inhibition [9] | inhibition [10] | inhibition [11] | Structure (SMILES) | Activity (HEK293 [1]) | Activity (HEK293 [2]) | Activity (THP-1 [3]) | Activity (RAW264.7 [4]) | Activity (RAW264.7 [5]) | inhibition (THP-1 [7]) | inhibition (THP-1 [8]) | Activity (HEK293 [12]) | Activity (HEK293 [13])
1 | 1640 nM |  |  |  |  | O=C(Nc1ccc(Oc2cc(C(F)(F)F)cc(C(F)(F)F)c2)cc1)c1c(F)cccc1Cl |  |  |  |  |  |  |  |  | 
2 | 300 nM | Active | Active | Active | Active | O=[N+]([O-])c1c(I)cccc1Oc1ccc(-c2nnco2)cc1 | Toxic | Toxic | Non-Toxic | Non-Toxic | Non-Toxic | inactive | inactive | Non-Toxic | Non-Toxic
3 | 2870 nM | inactive | Active | Active | Active | O=C(Nc1ccc(Oc2cncc(C(F)(F)F)c2)cc1)c1c(F)cccc1Cl | Toxic | Toxic | Non-Toxic | Non-Toxic | Non-Toxic | inactive | inactive | Non-Toxic | Non-Toxic
4 | 1040 nM | inactive | Active | Active | Active | O=C(Nc1ccc(Oc2cc(C(F)(F)F)cc(C(F)(F)F)c2)cc1)c1c(F)cccc1I | Toxic | Toxic | Non-Toxic | Non-Toxic | Non-Toxic | inactive | inactive | Non-Toxic | Non-Toxic
